# Key:
# MT4 [1] = experiment: Protection was determined by evaluation of cluster morphology and reclustering properties in […] MT-4 cells at 0.2 uM concentration; Range is 10-40; assay type: functional, Homo sapiens
# Procedure, shortened: (§1)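 MT4 cells infected with HIV (300 CCID50/well) were seeded at 2.5×10^5 cells/mL with compound at 125, 5, 0.2, 0.008 or 0.00032 µM and kept 5 days at 37 °C. Clusters were scored microscopically, dispersed by pipetting, and reclustering assessed after 4 h at 37 °C. Scoring: +++ >90% protection.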
# MT4 [2] = experiment: Toxicity was determined by evaluation of cluster morphology and reclustering properties in mock infected MT-4 cells at 125 uM concentration; Range is 10-40; assay type: cell-based; details: human, mt4, 125 µM
# Procedure, shortened: (§2)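 Mock-infected MT4 cells were seeded at 2.5×10^5 cells/mL with compound at 125–0.00032 µM and cultured 5 days at 37 °C. Cluster morphology was scored microscopically, then cells were dispersed by pipetting and reclustering read after 4 h. Scoring: ++ >90%, + 10–40%, − <10% toxicity.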
# ATH-8 cell line [3] = experiment: Required dose to reduce viability of normal uninfected ATH8 cells.; assay type: functional; details: Homo sapiens, read-out: ID50 (the source's name)
# ATH-8 cell line [4] = experiment: Protection of ATH8 cells against the cytopathic effect of HIV.; assay type: functional; details: Homo sapiens, read-out: ED50 (the source's name)
# MT4 [5] = experiment: Protection was determined by evaluation of cluster morphology and reclustering properties in mock infected MT-4 cells at 125 uM concentration; assay type: functional, Homo sapiens; details: in the assay text read “HIV infected” for “mock infected”; procedure, shortened: as §1
# MT4 [6] = experiment: Toxicity was determined by evaluation of cluster morphology and reclustering properties in mock infected MT-4 cells at 5 uM concentration; assay type: cell-based; details: human, mt4, 5 µM; procedure, shortened: as §2
# MT4 [7] = experiment: Protection was determined by evaluation of cluster morphology and reclustering properties in […] at 5 uM concentration; Range is 40-60; assay type: functional, Homo sapiens
# MT4 [8] = experiment: Toxicity was determined by evaluation of cluster morphology and reclustering properties in mock infected MT-4 cells at 0.2 uM concentration; assay type: cell-based; details: human, mt4, 0.2 µM
# MT4 [9] = experiment: Protection was determined by evaluation of cluster morphology and reclustering properties in […] MT-4 cells at 125 uM concentration; Range is 40-60; assay type: functional, Homo sapiens
# MT4 [10] = experiment: Protection was determined by evaluation of cluster morphology and reclustering properties in […] MT-4 cells at 5 uM concentration.; assay type: functional, Homo sapiens; procedure, shortened: as §1
# [11] = Therapeutic index (Ratio = ID50/ED50).
# MT4 [12] = experiment: Protection was determined by evaluation of cluster morphology and reclustering properties in […] MT-4 cells at 0.2 uM concentration; assay type: functional, Homo sapiens
# MT4 [13] = experiment: Protection was determined by evaluation of cluster morphology and reclustering properties in […] at 0.008 uM concentration.; assay type: functional, Homo sapiens
# MT4 [14] = experiment: Protection was determined by evaluation of cluster morphology and reclustering properties in […] MT-4 cells at 5 uM concentration; Range is 10-40; assay type: functional, Homo sapiens; procedure, shortened: as §1
# MT4 [15] = experiment: Toxicity was determined by evaluation of cluster morphology and reclustering properties in mock infected MT-4 cells at 5 uM concentration; Range is 10-40; assay type: cell-based; details: human, mt4, 5 µM
# MT4 [16] = experiment: Toxicity was determined by evaluation of cluster morphology and reclustering properties in mock infected MT-4 cells at 125 uM concentration; assay type: cell-based; details: human, mt4, 125 µM
# MT4 [17] = experiment: Toxicity was determined by evaluation of cluster morphology and reclustering properties in mock infected MT-4 cells at 0.00032 uM concentration; assay type: cell-based; details: human, mt4, 0.00032 µM; procedure, shortened: as §2
# MT4 [18] = experiment: Protection was determined by evaluation of cluster morphology and reclustering properties in […] MT-4 cells at 0.00032 uM concentration; Range is 10-40; assay type: functional, Homo sapiens; procedure, shortened: as §1
# MT4 [19] = experiment: Protection was determined by evaluation of cluster morphology and reclustering properties in […] at 0.008 uM concentration; Range is 40-60; assay type: functional, Homo sapiens; procedure, shortened: as §1
# MT4 [20] = experiment: Toxicity was determined by evaluation of cluster morphology and reclustering properties in mock infected MT-4 cells at 0.008 uM concentration; assay type: cell-based; details: human, mt4, 0.008 µM; procedure, shortened: as §2
# MT4 [21] = experiment: Toxicity was determined by evaluation of cluster morphology and reclustering properties in mock infected MT-4 cells at 0.008 uM concentration; Range is 10-40; assay type: cell-based; details: human, mt4, 0.008 µM; procedure, shortened: as §2
# MT4 [22] = experiment: Protection was determined by evaluation of cluster morphology and reclustering properties in […] MT-4 cells at 0.008 uM concentration; Range is 10-40; assay type: functional, Homo sapiens; procedure, shortened: as §1
EC50 (ATH-8 cell line [4]) [µM],SMILES,IC50 (ATH-8 cell line [3]) [µM],Toxicity (MT4 [6]) [%],Toxicity (MT4 [8]) [%],Protection (MT4 [10]) [%],selectivity ratio [11],Protection (MT4 [12]) [%],Protection (MT4 [13]) [%],Toxicity (MT4 [16]) [%],other results
> 100,Cc1cn([C@H]2C[C@H](N=[N+]=[N-])[C@@H](CO)O2)c(=O)nc1N,> 100,< 10,< 10,,,,,,Protection (MT4 [1]): 10%; Toxicity (MT4 [2]): 10%; Protection (MT4 [5]): >90%; Protection (MT4 [7]): 40%
260,NCC1C=CC(n2ccc(N)nc2=O)O1 (stereo unspecified),> 500,< 10,< 10,<10,> 1.9,<10,,,Toxicity (MT4 [2]): 10%; Protection (MT4 [9]): 40%
> 100,CO[C@H]1C[C@H](n2cc(C)c(=O)[nH]c2=O)O[C@@H]1CO,88,,< 10,,< 0.9,<10,<10,> 90,Protection (MT4 [14]): 10%; Toxicity (MT4 [15]): 10%
100,Cc1cn([C@H]2CC[C@@H](CO)O2)c(=O)[nH]c1=O,> 2000,< 10,< 10,>90,> 20,,<10,< 10,Protection (MT4 [1]): 10%
2.4,Cc1cn([C@H]2C[C@H](N=[N+]=[N-])[C@@H](CO)O2)c(=O)[nH]c1=O (stereo in doubt; 1a) [ZIDOVUDINE],45,,,,19,>90,,,Toxicity (MT4 [17]): < 10%; Protection (MT4 [18]): 10%; Toxicity (MT4 [6]; 5 µM): > 90%; Protection (MT4 [19]): 40%; Toxicity (MT4 [20]): < 10%; Toxicity (MT4 [16]; 125 µM): > 90%
1.4,Cc1cn([C@H]2C[C@H](F)[C@@H](CO)O2)c(=O)[nH]c1=O [ALOVUDINE],15,> 90,> 90,,10,,,> 90,Toxicity (MT4 [17]): < 10%; Protection (MT4 [18]): 10%; Toxicity (MT4 [21]): 10%; Protection (MT4 [22]): 10%
> 100,Nc1ccn([C@H]2C[C@H](O)[C@@H](CO)O2)c(=O)n1 [DOXECITINE],> 100,,< 10,<10,,<10,<10,> 90,Toxicity (MT4 [15]): 10%

SMILES,EC50 (ATH-8 cell line [4]) [µM],IC50 (ATH-8 cell line [3]) [µM],Toxicity (MT4 [6]) [%],Toxicity (MT4 [8]) [%],Protection (MT4 [10]) [%],selectivity ratio [11],Protection (MT4 [12]) [%],Protection (MT4 [13]) [%],Toxicity (MT4 [16]) [%],other results
Cc1cn([C@H]2C[C@H](O)[C@@H](CO)O2)c(=O)[nH]c1=O [DOXRIBTIMINE],> 100,> 100,< 10,< 10,<10,,<10,,< 10,Protection (MT4 [9]): 40%

# — ChEMBL document CHEMBL1123791, “3'-substituted 2',3'-dideoxynucleoside analogues as potential anti-HIV (HTLV-III/LAV) agents” (J Med Chem, 1987)
